Data: ChEMBL document CHEMBL4513216, “Probing the Open Global Health Chemical Diversity Library for Multistage-Active Starting Points for Next-Generation Antimalarials” (ACS Infect Dis, 2020)

Experiment: Toxicity liver stage against HepG2, at 10uM
Assay type: cell-based
Set-up: test concentration 10 uM, cell line HepG2-A16-CD81EGFP
Settings: human, HepG2-A16-CD81EGFP cells; read-out: INHIBITION
Outline: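 Uninfected HepG2-A16-CD81EGFP cells, 3 × 10^3 per well, 1536-well, plated on prespotted compound at 10 μM final, parasite-free screening media added to match infected plates; puromycin 10 μM positive, DMSO 0.5% negative; run in parallel with 48 h PbLuc assay at 37 °C, 5% CO2; viability by CellTiter-Glo luminescence, normalized to controls.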

Compound | cytotoxicity at 10 µM [%]
CC(C)(C)c1cnc(CN2CCCCC2Cn2cccn2)o1 (centres undefined) | -7.85
COc1ccc(C(=O)N2CCOC(Cc3cccc(C(F)(F)F)c3)C2)o1 (centres undefined) | -0.869
C[C@@H]1CN(C(=O)c2ccc(=O)[nH]c2)CC[C@@]1(O)C1CCOCC1 | -1.59
CCNc1nc(C)c(C(=O)N2CCN(c3ncccc3C)CC2)s1 | 3.77
CCc1c(C)sc2c1c(N)nc(=O)n2CCN(C)C | 3.85
Cc1cccc(COC[C@@H]2CC[C@H]3[C@H](CCN3Cc3ccco3)O2)n1 | -9.81
Cc1cc2ncn(C(=O)N3CCCC3)c2cc1C | -6.01
Cc1noc(C)c1CN1CC2(CCN(C(=O)c3cc[nH]n3)C2)CC1=O (centres undefined) | 12.2
CCCNC(=O)CCc1ccnc2ccccc12 | 5.25
Cc1cc(C)n(-c2cc(N3CCN(C(=O)C(C)(C)C)CC3)nc(C)n2)n1 | 37.1
CCOCC1c2c(cnn2CC2CC2)CCN1C(=O)c1ccncn1 (centres undefined) | -118
CC(C)n1c2ccccc2c2c1cc(C(=O)N(C)C)n2S(C)(=O)=O | -90.8
Cc1cc(C)c2nc(C)cc(C(=O)N3CC(O)CO3)c2c1 (centres undefined) | 16.5
O=C(CN1CCOC1=O)N1CC[C@@H](c2ccc3ccccc3c2)[C@H](O)C1 | 0.562
CC(=O)N1CCC2(CC1)CC(C(C)C)=NO2 | 8.74
Cc1nc(C)n(CC2CN(Cc3ccccc3OC(C)C)CCO2)n1 (centres undefined) | -0.248
Cc1cc(C(=O)N2CC[C@H]3C[C@H](c4ccncn4)O[C@@H]3C2)no1 | -78
CCC(C)n1c(SCC(=O)N2CCOCC2)nc2cc(C)[nH]c2c1=O (centres undefined) | 7.94
Cc1ccc(CC2COCCN(S(C)(=O)=O)C2)nc1 (centres undefined) | -0.56
CC(C)NC(=O)CCNC(=O)c1cc(Br)cn1C(C)C | 4.33
Cc1nc(CN2CCCC(N(C)Cc3cscn3)C2)no1 (centres undefined) | 16.8
Cc1nc(CN2CCN(C(=O)c3sccc3C3CC3)CC2)oc1C | -15.2

Compound | cytotoxicity at 10 µM [%]
CS(=O)(=O)NC1CC2(CCN(CC3CC3)CC2)Oc2ccccc21 (centres undefined) | -5.34
CCn1cc(S(=O)(=O)Nc2ccc3[nH]c(C4CCC4)nc3c2)cn1 | 1.45
Cc1cc(C)n(CC2CCCN2C(=O)c2cccc3[nH]ncc23)n1 (centres undefined) | -5.55
Cc1ccc(C)c(S(=O)(=O)CCN2CCCC2Cn2cncn2)c1 (centres undefined) | -8.5
CCc1ccc(C(=O)N2C[C@@H]3COC[C@@H](C(=O)NC)[C@@H]3C2)cc1 | 1.58
CN1CCOC(CNCc2cnc(C(C)(C)C)s2)C1 (centres undefined) | -2.87
CCC(=O)c1cccc(S(=O)(=O)NC(C)C#N)c1 (centres undefined) | 3.73
CNc1cc(C2CCCN2Cc2ccccc2C(=O)O)ccn1 (centres undefined) | -5.28
O=C(c1ccno1)N1CCOC[C@H](Oc2ccccc2)C1 | -5.25
CCN1CC(C(=O)NCCn2cccc2)CC1=O (centres undefined) | -4.72
COc1ccc(C(=O)N2CCC(Oc3ccccc3C)(C(=O)O)CC2)o1 | 13.2
CCn1ncc(Nc2[nH]cnc3nncc2-3)c1C | 7.29
Cc1nc(N2CCCC2)nc2c1CCN(Cc1ccco1)CC2 | -6.52
Cc1noc(C)c1CN1CCO[C@H]2[C@H](Oc3ccccn3)CC[C@@H]21 | -6.69
O=C(CNC(=O)C1CC1)NCC(F)(F)F | -5.82
CC(C)(C)c1n[nH]cc1CNCC1CCN(CC(F)(F)F)C1 (centres undefined) | 3.5
Cn1cnnc1CNC(=O)Nc1ccc(OC2CCC2)c(F)c1 | 1.03
Cc1cccc(CN2CCc3cc(C(=O)O)c(N(C)C)nc3CC2)n1 | 3.68
NC(=O)c1cc(C2CCCN(Cc3ccc4c(c3)OCCO4)C2)n[nH]1 (centres undefined) | -7
COc1nc2c(cc1C(=O)NCCCc1csc(N)n1)CCC2 | 3.63
Cn1ncc2c(=O)[nH]c(CN3CCCC3Cc3ccccc3)nc21 (centres undefined) | -6.56
CCc1ccc(NC(=O)N2C[C@@H]3C[C@H](C(=O)NC)[C@H](C2)O3)cc1 | 5.4
